Assay results of several laboratories.
Target: Dual specificity mitogen-activated protein kinase kinase 2 (MAP2K2, Homo sapiens, UniProt P36507)

CO[C@@H](C)c1c(Nc2ccc([C@@H](N(C)C(=O)C3CCS(=O)(=O)CC3)C(F)(F)F)cc2)cnc2cc(Cl)nn12
remaining binding (cell-free assay, competition with immobilised ligand; 1 µM): 97%

CCN1CCN(Cc2ccc(C(=O)Nc3ccc(C)c(Oc4ccc5c(c4)CC(=O)N5)c3)cc2C(F)(F)F)CC1
remaining binding (binding, competition with immobilised ligand; 1 µM): 100%

O=C(Nc1c[nH]nc1C(=O)NC1CCNCC1)c1cc(F)cc(F)c1
remaining binding (binding, competition with immobilised ligand; 1 µM): 90%

O=C(NCCCN1CCOCC1)c1ccc(Nc2nccc(-c3cc4ccccc4s3)n2)cc1
remaining binding (binding, competition with immobilised ligand; 1 µM): 79%

C[C@@H]1CN(c2ccc3ncc(-c4ccc5[nH]nc(C6CC6)c5c4)n3n2)C[C@H](C)O1
remaining binding (binding, competition with immobilised ligand; 0.5 µM): 100%

Cc1noc([C@H]2C[C@@H](c3ccc(C(F)(F)F)cc3)CN(C(=O)N3CCS(=O)(=O)C3)C2)n1
remaining binding (cell-free assay, competition with immobilised ligand; 1 µM): 90%

O=C(NCCCN1CCOCC1)c1ccc(Nc2ncc(Cl)c(-c3ccc(Cl)s3)n2)cc1
remaining binding (binding, competition with immobilised ligand; 1 µM): 59%

O=C(Nc1cccnn1)N1CC(C/C=C/c2cncc(Oc3ccc(C(F)(F)F)cn3)n2)C1
remaining binding (cell-free assay, competition with immobilised ligand; 1 µM): 95%

CN(C)c1nccc(-c2cnc3ncccn23)n1
remaining binding (binding; 1 µM): 65%

O=C(O)[C@@H]1[C@@H](Cn2nnc3ccccc3c2=O)CC[C@H]1C(=O)c1ccc(OCCC2CCOCC2)cc1
remaining binding (cell-free assay, competition with immobilised ligand; 1 µM): 100%

N[C@@H]1CCN(c2nccc(-c3cnn4ncccc34)n2)C1
remaining binding (binding; 1 µM): 84%

Nc1ncc2c(n1)-c1c([nH]c3ccc(C#CC4CC4)cc13)CCCC2
remaining binding (binding, competition with immobilised ligand; 1 µM): 96%

O=C(c1ccc(Nc2nccc(-c3cc4ccccc4s3)n2)cc1)N1CCC(N2CCCC2)CC1
remaining binding (binding, competition with immobilised ligand; 1 µM): 60%

c1cnn2ncc(-c3ccnc(N4CCC45COC5)n3)c2c1
remaining binding (binding; 1 µM): 81%

N#Cc1ccccc1CSc1nnc2c(n1)[nH]c1ccccc12
remaining binding (binding, competition with immobilised ligand; 10 µM): 87%

CC1CCCN1c1nccc(-c2cnn3ncccc23)n1 (stereo not drawn)
remaining binding (binding; 1 µM): 96%

Cc1c(NC(=O)c2cc(C(N)=O)nc3cc(F)ccc23)c(C(F)(F)F)nn1Cc1ccc(C(C)(C)C)cc1
remaining binding (cell-free assay, competition with immobilised ligand; 1 µM): 100%

F[C@@H]1CCN(c2nccc(-c3cnn4ncccc34)n2)C1
remaining binding (binding; 1 µM): 88%

CC(=O)c1c(NS(C)(=O)=O)c2cc(-c3ccc(Cl)cc3)c(-c3ccc(Cl)cc3Cl)nc2n(C)c1=O
remaining binding (cell-free assay, competition with immobilised ligand; 1 µM): 100%

COc1cnc(Nc2cccc(S(N)(=O)=O)c2)nc1N1CCN(c2ccccc2)CC1
remaining binding (binding, competition with immobilised ligand; 1 µM): 83%

c1cncc(-c2cccc(Nc3nccc(NC4CCCCC4)n3)c2)c1
remaining binding (binding, competition with immobilised ligand; 10 µM): 83%

C[C@@]1(Cc2ccc(C#N)cc2)C(=O)N(c2cc(Cl)cc(Cl)c2)c2ncc(C(=O)NC3(c4nc(C5CCC5)no4)CC3)n21
remaining binding (cell-free assay, competition with immobilised ligand; 1 µM): 99%

COc1ncc2cc3ccccc3nc2c1C#N
remaining binding (cell-free assay, competition with immobilised ligand; 5 µM): 92%

COc1ccnn2ncc(-c3ccnc(N(C)C)n3)c12
remaining binding (binding; 1 µM): 100%
